Source: PMC7551138 (Alzheimer's & Dementia : Translational Research & Clinical …, 2020)

Legend:
Assay type in all cases: in vivo, human
[1] = system: healthy elderly subjects; assay: Monitoring of treatment‐emergent adverse events
In short: (§1)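 Randomised, double-blind, placebo-controlled trial in healthy subjects aged ≥65 (n=48; 12 active:4 placebo per cohort, placebos pooled). Intranasal test compound 5.5, 11 or 22 mg or 0.9% NaCl b.i.d. for 7 days, 6 h between doses. The 11 mg active subjects later got one open-label oral 16 mg dose of the parent drug. Safety was tracked by TEAEs, nasal examination, vital signs, ECG and safety bloods.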

[2] = system: healthy elderly subjects; assay: Vital signs; conditions: for Diastolic BP supine / Pulse Rate supine / Systolic BP supine: vs placebo, mean (confidence interval)
In short: as §1

[3] = Plasma pharmacokinetics, non‐compartmental analysis
[4] = CSF and plasma concentrations, Gln‐1062 11 mg vs 16 mg oral galantamine
[5] = system: healthy elderly subjects; assay: NeuroCart adaptive tracking test; conditions: vs placebo, mean (confidence interval)
In short: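 Joystick task keeping a dot inside a moving circle. Circle speed rises while the dot stays inside and falls when it escapes. The score is % time tracked over 3.5 min, including a 0.5 min run-in. Testing was repeated over time, with extra sessions in the 22 mg cohort. Analysis was mixed-model ANOVA (treatment, time, treatment×time fixed; subject random; baseline covariate), reporting LSM difference versus placebo with CI.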

[6] = system: healthy elderly subjects; assay: NeuroCart eye movements; conditions: vs placebo, mean (confidence interval)
In short: (§2)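 NeuroCart tests were repeated over time during the 7-day b.i.d. intranasal dosing: eye movements, N-back with 3 working-memory-load conditions, pharmaco-EEG, and 100-mm VAS (Bond and Lader mood/alertness/calmness; nausea). In the 22 mg cohort, EEG at 30 min and 3 h post-dose was dropped. Analysis was mixed-model ANOVA (treatment, time, treatment×time fixed; subject random; baseline covariate), giving LSM difference versus placebo with CI.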

[7] = system: healthy elderly subjects; assay: Visual analogue scales; conditions: vs placebo, mean (confidence interval)
In short: as §2

[8] = 5.5 mg b.i.d. intranasal, within 24 hours after first administration, dosing day 1
[9] = 22 mg b.i.d. intranasal, within 24 hours after first administration, dosing day 1
[10] = 5.5 mg b.i.d. intranasal 7 days

COc1ccc2c3c1O[C@H]1C[C@@H](OC(=O)c4ccccc4)C=C[C@@]31CCN(C)C2 [Gln‐1062]
TEAEs within 24 hours: All gastrointestinal disorders [1, 8]: 1 (8.3) number of subjects (percentage
TEAEs within 24 hours: Any events [1, 8]: 7 (58.3) number of subjects (percentage
TEAEs within 24 hours: Nausea [1, 8]: 1 (8.3) number of subjects (percentage
TEAEs within 24 hours: Vomiting [1, 8]: 1 (8.3) number of subjects (percentage
TEAEs within 24 hours: Any events ([1]; 11 mg b.i.d. intranasal, within 24 hours after first administration, dosing day 1): 12 (100.0) number of subjects (percentage
TEAEs within 24 hours: All gastrointestinal disorders [1, 9]: 6 (50.0) number of subjects (percentage
TEAEs within 24 hours: Any events [1, 9]: 12 (100.0) number of subjects (percentage
TEAEs within 24 hours: Diarrhea [1, 9]: 2 (16.7) number of subjects (percentage
TEAEs within 24 hours: Nausea [1, 9]: 5 (41.7) number of subjects (percentage
TEAEs within 24 hours: Vomiting [1, 9]: 3 (25.0) number of subjects (percentage
intensity of TEAEs ([1]; 5.5 to 22 mg b.i.d., 7 days): mild or moderate
serious adverse events ([1]; 5.5 to 22 mg b.i.d., 7 days): no serious adverse events
safety and tolerability ([1]; up to 22 mg b.i.d. intranasal for 7 days): safe and well tolerated
Diastolic BP supine [2, 10]: 2.5 (−0.6, 5.6) P = 0.1105 mmHg
Pulse Rate supine [2, 10]: −2.5 (−6.4, 1.4) P = 0.2044 bpm
Systolic BP supine [2, 10]: 5.0 (−0.3, 10.4) P = 0.0644 mmHg
Diastolic BP supine ([2]; 11 mg b.i.d. intranasal 7 days): 0.9 (−2.2, 4.1) P = 0.5566 mmHg
Pulse Rate supine ([2]; 11 mg b.i.d. intranasal 7 days): −1.0 (−4.9, 2.9) P = 0.6030 bpm
Systolic BP supine ([2]; 11 mg b.i.d. intranasal 7 days): 1.2 (−4.1, 6.5) P = 0.6528 mmHg
Diastolic BP supine ([2]; 22 mg b.i.d. intranasal 7 days): 1.2 (−1.9, 4.3) P = 0.4437 mmHg
Pulse Rate supine ([2]; 22 mg b.i.d. intranasal 7 days): 0.5 (−3.5, 4.4) P = 0.8169 bpm
Systolic BP supine ([2]; 22 mg b.i.d. intranasal 7 days): 1.8 (−3.6, 7.2) P = 0.5098 mmHg
effect on the pulse rate ([2]; all dose levels): No statistically significant effect
increase in mean diastolic blood pressure ([2]; first dosing day, 11 mg): 5.1 mm Hg
changes in blood and urinary laboratory values and ECG safety parameters ([2]; multiple doses): did not result in clinically significant changes
increase in systolic blood pressure ([2]; seventh day, 5.5 mg): 7.6 mm Hg
t1/2 of Gln‐1062 in plasma, mean (± SD) ([3]; 5.5 mg intranasal): 1.16 (±0.37) hour
t1/2 of Gln‐1062 in plasma, mean (± SD) ([3]; 22 mg intranasal): 2.09 (± 0.58) hour
median Tmax of Gln‐1062 in plasma ([3]; intranasal 5.5, 11 or 22 mg b.i.d., range 0.5 to 1.0 hour): 30 min
Gln‐1062 concentrations in CSF ([4]; 11 mg Gln‐1062 intranasal): below the limit of quantification
Dose‐corrected plasma and CSF concentrations of galantamine cleaved from Gln‐1062, compared with oral galantamine ([4]; 11 mg Gln‐1062 intranasal vs 16 mg oral galantamine): lower
Adaptive tracking [5, 10]: 0.520 (−0.779, 1.818) P = 0.4240 %‐point
Adaptive tracking ([5]; 11 mg b.i.d. intranasal 7 days): 0.318 (−0.992, 1.627) P = 0.6266 %‐point
Saccadic Inaccuracy [6, 10]: 0.59 (−0.46, 1.64) P = 0.2627%
Saccadic Peak Velocity [6, 10]: −0.06 (−21.97, 21.85) P = 0.9958 deg/s
Saccadic Reaction Time [6, 10]: −0.0112 (−0.0224,−0.0001) P = 0.0481 sec
Smooth Pursuit [6, 10]: −1.28 (−5.10, 2.53) P = 0.5011%
Saccadic Inaccuracy ([6]; 11 mg b.i.d. intranasal 7 days): 0.20 (−0.89, 1.30) P = 0.7099%
Saccadic Peak Velocity ([6]; 11 mg b.i.d. intranasal 7 days): 5.03 (−17.82, 27.87) P = 0.6588 deg/s
Saccadic Reaction Time ([6]; 11 mg b.i.d. intranasal 7 days): −0.0018 (−0.0134, 0.0098) P = 0.7546 sec
Smooth Pursuit ([6]; 11 mg b.i.d. intranasal 7 days): −0.10 (−4.04, 3.84) P = 0.9597%
Saccadic Inaccuracy ([6]; 22 mg b.i.d. intranasal 7 days): 0.51 (−0.56, 1.58) P = 0.3393%
Saccadic Peak Velocity ([6]; 22 mg b.i.d. intranasal 7 days): 8.63 (−13.65, 30.91) P = 0.4379 deg/s
Saccadic Reaction Time ([6]; 22 mg b.i.d. intranasal 7 days): −0.0013 (−0.0126, 0.0101) P = 0.8228 sec
Smooth Pursuit ([6]; 22 mg b.i.d. intranasal 7 days): 2.00 (−1.88, 5.88) P = 0.3039%
VAS Alertness [7, 10]: −1.09 (−3.74, 1.57) P = 0.4134 mm
VAS Calmness [7, 10]: 0.44 (−2.59, 3.48) P = 0.7694 mm
VAS Mood [7, 10]: −0.92 (−3.98, 2.13) P = 0.5462 mm
VAS Alertness ([7]; 11 mg b.i.d. intranasal 7 days): 0.63 (−2.15, 3.41) P = 0.6514 mm
VAS Calmness ([7]; 11 mg b.i.d. intranasal 7 days): 0.27 (−2.86, 3.40) P = 0.8615 mm
VAS Mood ([7]; 11 mg b.i.d. intranasal 7 days): −0.49 (−3.59, 2.62) P = 0.7530 mm
VAS Alertness ([7]; 22 mg b.i.d. intranasal 7 days): −0.21 (−2.86, 2.44) p = 0.8735 mm
VAS Calmness ([7]; 22 mg b.i.d. intranasal 7 days): 0.44 (−2.61, 3.49) P = 0.7734 mm
